Assay results from paper PMC9674260 (Proceedings of the National Academy of Sciences of the …, 2022).
Like-named read-outs stand apart in the source and are kept apart here. Blank lines part the entries; values can stand above or below the molecule they belong to.

Experiments:
[1] = system: AT2 cells in alveolospheres; assay type: cell-based, mouse; settings: LGK974 alone, 2 wk
LRP6 E1 = target: T1, LRP6 E1 (Homo sapiens, UniProt O75581); experiment: SPR binding to immobilized LRP6 E1 domain
T1 sequence (O75581 20-326): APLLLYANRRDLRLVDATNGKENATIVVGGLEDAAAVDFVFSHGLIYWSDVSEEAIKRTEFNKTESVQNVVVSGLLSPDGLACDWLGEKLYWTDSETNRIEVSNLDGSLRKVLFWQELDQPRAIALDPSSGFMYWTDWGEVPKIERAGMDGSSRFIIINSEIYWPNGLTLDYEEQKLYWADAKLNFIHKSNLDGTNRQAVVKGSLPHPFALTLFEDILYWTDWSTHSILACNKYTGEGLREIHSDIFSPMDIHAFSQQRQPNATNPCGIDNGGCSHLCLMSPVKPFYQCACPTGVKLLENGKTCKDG

LRP6 E1-E2 = experiment: SPR binding to immobilized LRP6 E1-E2; design: species or system human
[2] = target: LRP6 E1-E2 domains (human); experiment: SPR
[3] = target: LRP6 E3-E4 domains (human); experiment: SPR
[4] = system: Wnt1/sFRP-1 binding to LRP6-E1-E2; experiment: SPR competition with Wnt1/sFRP-1 for LRP6-E1-E2; design: species or system human; settings: surface coated with LRP6-E1-E2 and saturated with competitor
Summary of the method: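 The SPR surface was coated with LRP6-E1-E2, then saturated with competitor or given buffer only. Wnt1/sFRP-1 (purified recombinant complex), competitor, or a mixture of the two was injected immediately afterward. Wnt1/sFRP-1 binding signal with or without competitor was inspected manually.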

LRP6 E3-E4 = experiment: SPR binding to immobilized LRP6 E3-E4; design: species or system human
LRP6 E2 = settings: read-out: KD, binding to E2 alone; previously reported; cited from earlier work
MC3T3-E1 cells = experiment: Osteogenic differentiation of MC3T3-E1 cells; assay type: cell-based, murine; settings: MC3T3-E1 in om+ medium, 21 d; 5 µM Lr-EET-3.5, 1 µg SOST, 1 µM FabYW210 and FabYW211; four independent assays
Summary of the method: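 MC3T3-E1 cells were grown in differentiation medium (50 µg/mL ascorbate-2-phosphate, 10 mM β-glycerophosphate) or in control medium without these factors, plus LRP6-binding reagents (Fabs 1 µM, test compound 5 µM). Mineralized nodules were stained with alizarin red S at 21 d, and nodule area above the control-medium background was quantified. Bglap mRNA was measured by qRT-PCR after 1 wk. Values are means of four independent assays, with SD and one-way ANOVA.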

[5] = target: T2, full-length extracellular domain of LRP6 (E1-E4) (human, UniProt O75581 20-1370); experiment: SPR
T2 sequence: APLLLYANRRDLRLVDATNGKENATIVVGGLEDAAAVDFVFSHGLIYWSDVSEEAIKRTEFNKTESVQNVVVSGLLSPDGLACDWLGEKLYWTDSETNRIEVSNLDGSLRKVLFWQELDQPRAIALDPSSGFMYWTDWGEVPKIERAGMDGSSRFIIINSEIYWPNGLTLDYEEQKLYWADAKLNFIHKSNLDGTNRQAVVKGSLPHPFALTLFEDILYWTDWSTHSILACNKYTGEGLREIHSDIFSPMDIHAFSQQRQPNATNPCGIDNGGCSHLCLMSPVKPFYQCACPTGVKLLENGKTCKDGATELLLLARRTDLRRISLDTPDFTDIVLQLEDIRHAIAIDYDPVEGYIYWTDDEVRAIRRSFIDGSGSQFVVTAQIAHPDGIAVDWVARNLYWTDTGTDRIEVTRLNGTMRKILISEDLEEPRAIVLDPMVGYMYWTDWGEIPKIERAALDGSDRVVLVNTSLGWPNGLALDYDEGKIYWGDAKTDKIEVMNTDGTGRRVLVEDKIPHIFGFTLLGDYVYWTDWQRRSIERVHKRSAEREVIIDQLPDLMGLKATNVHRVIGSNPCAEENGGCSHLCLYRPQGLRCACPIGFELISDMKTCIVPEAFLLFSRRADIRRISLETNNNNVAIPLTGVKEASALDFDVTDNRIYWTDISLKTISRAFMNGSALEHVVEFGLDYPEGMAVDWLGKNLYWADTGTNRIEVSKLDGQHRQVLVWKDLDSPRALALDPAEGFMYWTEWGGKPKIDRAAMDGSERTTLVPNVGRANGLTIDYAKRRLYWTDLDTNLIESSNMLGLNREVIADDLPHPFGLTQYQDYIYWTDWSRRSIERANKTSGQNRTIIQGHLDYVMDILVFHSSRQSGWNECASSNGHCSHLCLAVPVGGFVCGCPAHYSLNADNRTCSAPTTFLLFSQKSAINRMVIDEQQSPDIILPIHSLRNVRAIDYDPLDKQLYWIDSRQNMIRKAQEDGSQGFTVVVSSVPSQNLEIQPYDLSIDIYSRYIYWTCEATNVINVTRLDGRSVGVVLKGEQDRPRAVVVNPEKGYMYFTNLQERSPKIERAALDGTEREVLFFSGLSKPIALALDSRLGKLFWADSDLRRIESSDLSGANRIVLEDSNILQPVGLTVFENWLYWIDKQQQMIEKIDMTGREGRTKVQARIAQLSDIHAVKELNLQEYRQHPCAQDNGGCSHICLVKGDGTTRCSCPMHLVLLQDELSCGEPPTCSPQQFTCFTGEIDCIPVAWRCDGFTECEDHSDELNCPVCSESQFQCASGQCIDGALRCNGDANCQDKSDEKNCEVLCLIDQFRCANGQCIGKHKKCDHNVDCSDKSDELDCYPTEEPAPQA

[6] = target: LRP6 E1-E2 domains (human); experiment: SPR; remark: listed apart in the source

Molecule: Cc1cc(-c2ncc(CC(=O)Nc3ccc(-c4cnccn4)cn3)cc2C)ccn1 [LGK974]
AT2 proliferation and formation of alveolospheres [1]: abrogated AT2 proliferation and the formation of alveolospheres

Molecule: DKK1: natural Wnt inhibitor Dickkopf-1
KD, E1 alone (LRP6 E1; SPR, no competitor, two state model): no detectable binding
KD, E1-E2 in the presence of Lr-EET-3.5 (LRP6 E1-E2; surface saturated with 500 nM Lr-EET-3.5 and 500 nM CKP in every dilution): ablated the binding

Molecule: sclerostin (SOST) (from UniProt Q9BQB4 24-213) (natural protein)
KD in the presence of Lr-EET-3.5 [2]: 47 nM
Kd [2]: 3.3 nM

B1: sclerostin (SOST) (natural protein)
chain: QGWQAFKNDATEIIPELGEYPEPPPELENNKTMNRAENGGRPPHHPFETKDVSEYSCRELHFTRYVTDGPCRSAKPVTELVCSGQCGPARLLPNAIGRGKWWRPSGPDFRCIPDRYRAQRVQLLCPGGEAPRARKVRLVASCKCKRLTRFHNQSELKDFGTEAARPQKGRKPRPRARSAKANQAELENAY
KD in the presence of Lr-EET-3.5 [5]: 41 nM
Kd [5]: 3.8 nM

Continued, in another order:

Kd [2]: 135 nM
Kd [3]: 43 nM
Molecule: Dickkopf-1 (DKK1) (from UniProt O94907 32-266) (natural protein)

effect on binding of WNT1/sFRP-1 to LRP6 [4]: antagonistic effect
KD, E3-E4 (LRP6 E3-E4; two state model): no interaction detected
binding to E1 alone on addition of Lr-EET-3.5 (LRP6 E1; SPR competition, 500 nM Lr-EET-3.5): completely blocked
Molecule: SOST: natural Wnt inhibitor sclerostin
Kd (LRP6 E2): 1300 nM
inhibition of matrix mineralization (alizarin red-S staining) (MC3T3-E1 cells): comparable

Kd [5]: 6 nM
interaction with E3-E4 (LRP6 E3-E4; Wnt1/sFRP-1 as analyte): no interaction detected
Kd (LRP6 E1-E2; read-out: KD, E1-E2, Wnt1/sFRP-1 as analyte, 1:1 binding model): 3.4 nM
Kd [6]: 3.4 nM
B2: WNT1/secreted frizzled related protein 1 (sFRP-1) complex (complex)
chain 1: ANSSGRWWGIVNVASSTNLLTDSKSLQLVLEPSLQLLSRKQRRLIRQNPGILHSVSGGLQSAVRECKWQFRNRRWNCPTAPGPHLFGKIVNRGCRETAFIFAITSAGVTHSVARSCSEGSIESCTCDYRRRGPGGPDWHWGGCSDNIDFGRLFGREFVDSGEKGRDLRFLMNLHNNEAGRTTVFSEMRQECKCHGMSGSCTVRTCWMRLPTLRAVGDVLRDRFDGASRVLYGNRGSNRASRAELLRLEPEDPAHKPPSPHDLVYFEKSPNFCTYSGRLGTAGTAGRACNSSSPALDGCELLCCGRGHRTRTQRVTERCNCTFHWCCHVSCRNCTHTRVLHECL
chain 2: SEYDYVSFQSDIGPYQSGRFYTKPPQCVDIPADLRLCHNVGYKKMVLPNLLEHETMAEVKQQASSWVPLLNKNCHAGTQVFLCSLFAPVCLDRPIYPCRWLCEAVRDSCEPVMQFFGFYWPEMLKCDKFPEGDVCIAMTPPNATEASKPQGTTVCPPCDNELKSEAIIEHLCASEFALRMKIKEVKKENGDKKIVPKKKKPLKLGPIKKKDLKKLVLYLKNGADCPCHQLDNLSHHFLIMGRKVKSQYLLTAIHKWDKKNKEFKNFMKKMKNHECPTFQSVFK
